p-CIP stab down – compounds decreasing mouse p/CIP protein stability; Q05BA5; F442A p/CIP-EGFP cells, EGFP fluorescence, 16 h; decrease of EGFP signal, % at 10 µM; 290,000 tested, 0.01% active;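 active = EGFP signal decrease of at least 30% at 10 µM or well 3 SD below plate mean, unless failing retest; inactive = the rest, including hits failing retest or dose response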
Lipid droplet – modulators of hepatic lipid droplet formation; AML12 mouse hepatocytes, oleate lipid droplets, BODIPY imaging; AID 1656; 240,000 tested, 0.4% active; inhibition, % at 6.5 µM;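 active = lipid droplet intensity inhibited by at least 50%, with more than 500 cells counted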
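Test system: AML12 mouse liver cells; schedule: overnight exposure; technique: high-content imaging of BODIPY-stained droplets and DAPI nuclei; read-out: % inhibition of corrected integrated BODIPY droplet signal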
CTSL1 counter – counter-screen for PFM18AAP inhibitors: inhibitors of F. hepatica cathepsin L1; 300,000 tested, 0.49% active; AID 1906; inhibition, % at 5.96 µM; recombinant F. hepatica cathepsin L1, Z-Leu-Arg-MCA fluorescence;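 active = inhibition above the mean of all tested compounds plus 3 SD, set per screening campaign, cut at about 17% in these data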;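 note: 0% = plate median of test compound wells and 100% = 1 µM Z-Phe-Ala-diazomethylketone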
Arr AP2 block – human beta-arrestin and AP2 interaction inhibition; inhibition, % at 10 µM; FITC-arrestin peptide / GST-AP2 beads, flow cytometry; AP2 beta2 appendage carries R879A mutation; 340,000 tested, 0.31% active;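 active = inhibition above a set limit, near 3 SD of compounds lacking own fluorescence, cut at about 54% in these data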;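 note: plate controls were DMSO wells for no effect and 5 µM unlabelled arrestin peptide for full effect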
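System: GST-AP2 R879A glutathione beads; medium: PBS, Tween 20 0.05%, BSA 0.1%; reagent: fluorescein-tagged arrestin peptide at 50 nM final; schedule: pre-incubation 12 min, peptide binding 1 h, room temperature; detection: flow cytometry, FL1 (488/535 nm); read-out: inhibition as reduced fluorescein signal on beads, percent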
Arr-AP2 CP1 – human beta-arrestin and AP2 interaction inhibition, cherry pick; shares compounds with Arr AP2 block; GST-AP2 beads, FITC arrestin peptide binding, flow cytometry; GST-fused beta2-adaptin appendage, R879A mutant; inhibition, % at 10 µM; 1,300 tested, 2% active;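 active = inhibition above a set limit, roughly 3 SD of non-fluorescent compound noise, cut at about 38% in these data; inactive = inhibition at or below that limit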;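 note: loss of bead fluorescence from 50 nM FITC arrestin peptide bound to appendage; 0% = negative control wells and 100% = excess unlabelled arrestin peptide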
Target sequence (P63010 whole entry, looked up, the tested form may be a part, one chain of several): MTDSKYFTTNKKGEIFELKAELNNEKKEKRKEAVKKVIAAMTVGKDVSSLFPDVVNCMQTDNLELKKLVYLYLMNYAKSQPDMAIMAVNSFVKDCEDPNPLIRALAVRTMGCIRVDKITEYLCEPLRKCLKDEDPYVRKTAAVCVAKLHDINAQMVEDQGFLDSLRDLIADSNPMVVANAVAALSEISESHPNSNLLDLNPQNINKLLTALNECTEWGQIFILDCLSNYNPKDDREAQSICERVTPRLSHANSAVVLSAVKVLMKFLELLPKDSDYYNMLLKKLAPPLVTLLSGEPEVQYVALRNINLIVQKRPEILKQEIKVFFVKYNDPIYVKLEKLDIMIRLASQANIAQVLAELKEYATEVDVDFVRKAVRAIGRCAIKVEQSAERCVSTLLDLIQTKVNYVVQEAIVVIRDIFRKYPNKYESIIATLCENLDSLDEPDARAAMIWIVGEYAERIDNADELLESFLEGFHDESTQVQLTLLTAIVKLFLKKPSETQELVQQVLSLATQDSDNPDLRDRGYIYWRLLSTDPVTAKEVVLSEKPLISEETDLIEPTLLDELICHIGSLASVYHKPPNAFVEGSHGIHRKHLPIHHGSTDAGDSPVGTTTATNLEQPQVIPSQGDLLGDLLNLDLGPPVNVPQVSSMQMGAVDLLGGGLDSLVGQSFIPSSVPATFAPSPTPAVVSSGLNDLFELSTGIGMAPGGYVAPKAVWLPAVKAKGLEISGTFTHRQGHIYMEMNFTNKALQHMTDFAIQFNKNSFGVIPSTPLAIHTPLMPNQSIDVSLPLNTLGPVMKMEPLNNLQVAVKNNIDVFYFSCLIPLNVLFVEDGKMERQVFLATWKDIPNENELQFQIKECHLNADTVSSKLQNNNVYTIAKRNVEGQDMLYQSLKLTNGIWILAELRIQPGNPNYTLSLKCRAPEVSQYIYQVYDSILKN
GST-FITC bead – counter-screen for beta-arrestin AP2 inhibitors: GST-GSH bead binding; shares compounds with Arr AP2 block; GST-fluorescein binding to GSH beads, fluorescence; inhibition, % at 10 µM; 1,300 tested, 2% active; AID 588338;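 active = inhibition above 50%, about 3 SD of the inhibition seen with non-fluorescent compounds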;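 note: fluorescein maleimide labelled GST captured on 4 micron glutathione beads; higher means more loss of bead fluorescence from quenching or blocked binding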
Active calls of the source: *; . = not tested or not shown. This is a sample that favours compounds with a hit; in the whole collection about 1% have one here.

SMILES	p-CIP stab down	Lipid droplet	CTSL1 counter	Arr AP2 block	Arr-AP2 CP1	GST-FITC bead
Cc1c(N(C(=O)Nc2ccccc2)C2=NCC(C)S2)c(=O)n(-c2ccccc2)n1C (stereo not drawn)	9.4	.	-3.5	98.0*	-2.8	-0.8
Cc1cccc(C(=O)NC(NCc2ccco2)C(Cl)(Cl)Cl)c1 (stereo not drawn)	-10.1	.	0.2	10.9	.	.
CCN(CC)C(=O)Cn1cc(/C=C(\C#N)C(=O)NC2CC2)c2ccccc21	4.2	4.3	-1.2	61.0*	7.7	-6.3
c1ccc(-c2cnnc(SCc3cn4cccnc4n3)n2)cc1	5.3	.	0.9	60.3*	-1.6	-0.9
CCNC(=O)/C(C#N)=C/c1c(N2CCN(Cc3ccc4c(c3)OCO4)CC2)nc2c(C)cccn2c1=O	-4.8	-5.2	1.1	57.2*	3.6	-7.0
CC(C)(C)c1ccc(C(=O)NCC(=O)NNC(=O)c2ccccc2O)cc1	.	.	1.9	77.2*	-9.2	3.9
COc1ccccc1NS(=O)(=O)c1cc(NC(=O)c2sc3cc(Cl)ccc3c2Cl)ccc1C	5.4	-27.4	-0.4	104.7*	3.2	3.6
COc1ccccc1N1CCN(C(=O)CSc2ncnc3scc(-c4ccccc4)c23)CC1	-5.9	22.9	-1.6	60.3*	4.5	1.9
CCc1cc2c(C)cc(C)cc2nc1SCC(=O)Nc1cc(C)on1	-0.3	-14.5	1.1	7.6	.	.
O=C(c1nn2c(C(F)(F)F)cc(-c3ccccc3)nc2c1Cl)N1CCOCC1	4.1	.	-2.3	-6.4	.	.
COc1ccc(F)cc1CN1CCN(C(=O)CCC(=O)Nc2nnc(CC(C)C)s2)CC1	-10.2	7.8	10.0	54.4*	7.8	-5.2
Cc1sc2ncnc(N3CCC(C(=O)Nc4cc(Cl)ccc4Cl)CC3)c2c1C	.	.	4.9	-18.9	.	.
CCC(=O)Nc1c(C#N)c2nc3ccccc3nc2n1C1CCCCC1	-7.7	-2.0	-1.4	75.1*	-2.9	-6.8
N#Cc1cccc(-n2nnnc2-c2ccc3c(c2)OCO3)c1	-6.6	-5.3	-2.5	69.7*	-6.5	-10.5
O=C(NCc1ccco1)c1cc(S(=O)(=O)N2CCCC2)ccc1Cl	4.3	-3.2	-0.6	54.4*	0.9	-15.3
COC(=O)c1cccc(NC(=O)CN(c2ccc3c(c2)OCO3)S(C)(=O)=O)c1C	-8.7	9.4	2.4	61.1*	7.4	4.8
S=C(NCc1ccco1)Nc1cccc(Cl)c1	-3.2	16.5	7.4	58.8*	18.0	-4.9
CC(=O)N1CCN(C(=O)c2cc(-c3cccc4ccccc34)nc3ccccc23)CC1	-20.5	-3.3	-0.7	16.1	.	.
CCN1/C(=C/c2ccc3cc(C)ccc3[n+]2CC)Sc2ccc3sccc3c21	.	.	2.3	75.1*	42.5*	139.7*
O=C(O)c1cnn2c(-c3ccccc3)ccnc12	6.0	9.2	2.8	-14.2	.	.
COc1ccc(C(=O)Nc2ccc(N3CCN(C)CC3)cc2)cc1OC	1.7	.	1.2	65.1*	4.0	3.6
COc1ccc(NS(=O)(=O)c2cccc(C(=O)NCC3(N(C)C)CCCCC3)c2)cc1	.	.	-4.2	55.4*	-3.9	-8.9
CCOc1ccc(C(=O)COC(=O)CNC(=O)C2CCCCC2)cc1	.	.	.	11.5	.	.
O=C1CN(C(=O)/C=C/c2ccccc2)CCN1	-9.0	-1.7	0.5	57.0*	-11.5	-14.7
NC(=O)/C(=C/c1ccco1)NC(=O)/C=C/c1ccccc1	-12.2	-5.6	4.8	-6.0	.	.
SMILES	p-CIP stab down	Lipid droplet	CTSL1 counter	Arr AP2 block	Arr-AP2 CP1	GST-FITC bead
CCOc1ccc(NC(=O)Nc2cnccn2)cc1	-1.0	25.1	-1.9	5.5	-2.0	-7.2
Cc1cccc(NC(=S)N(Cc2ccc(Cl)cc2)Cc2ccc(C(=O)O)cc2)c1	5.1	-1.5	4.4	55.8*	3.3	-3.7
Cc1nn(Cc2ccc(Cl)cc2Cl)c(C)c1NC(=O)c1ccc(COc2cc(Cl)ccc2Cl)o1	8.7	.	2.4	-7.1	.	.
C=CCN(C)NC(=O)Nc1ccccc1	-3.7	6.2	1.7	-9.0	.	.
O=C(COC(=O)CC1CCCC1)Nc1ccc(Cl)cn1	.	.	.	12.9	.	.
CCSc1nnc(NC(=O)C2CSC3(C)CCC(=O)N23)s1 (stereo not drawn)	.	.	.	60.2*	0.3	-4.5
CC(=O)c1cc(C#N)c(SCc2ccncc2)nc1C	-1.4	.	-2.1	-21.0	.	.
Cc1nnc(CN(C)C(=O)c2cc(COc3ccc(C)c(C)c3)on2)o1	1.3	-2.7	-2.4	4.6	.	.
Cc1noc(C(=O)Nc2ccc3c(c2)OCO3)c1Cl	6.6	-2.8	0.7	22.6	.	.
COc1ccccc1N1CCN(C(=O)COc2cccc(C)c2C)CC1	-6.3	4.0	2.1	61.4*	-9.6	-1.5
COC(=O)Cn1c(=NC(=O)c2cc(-c3cccs3)nc3ccccc23)sc2cc(S(N)(=O)=O)ccc21	1.5	30.8	2.7	63.4*	0.1	-6.5
Cn1c(=O)n(C)c2cc(/C=N/NC(=O)c3ccc(Cl)cc3Cl)ccc21	-17.5	.	8.9	0.0	.	.
Cc1ccc(C(=O)COC(=O)CCN2C(=O)C3C4C=CC(C5CC45)C3C2=O)cc1 (stereo not drawn)	4.5	-11.5	-3.7	57.1*	2.2	-0.9
Cc1ccc(-c2nc(NC(=O)c3ccc(S(=O)(=O)N(CCC#N)CCC#N)cc3)sc2-c2ccccc2)cc1	-2.7	40.4	4.3	63.0*	-0.2	-3.4
O=C(c1ccco1)N1CCN(C(c2ccccc2F)c2nnnn2CC2CCCO2)CC1 (stereo not drawn)	5.6	12.8	2.6	7.6	.	.
CC(C)c1nn(-c2cc(C(F)(F)F)ccn2)c(=O)o1	-1.2	4.8	-1.6	24.4	.	.
COc1ccccc1NS(=O)(=O)c1ccc(C(=O)NCC2(N(C)C)CCCCC2)cc1	.	.	2.5	-5.2	.	.
NC(=O)C1CCN(C2=C(Cl)C(=O)c3ccccc3C2=O)CC1	-6.5	.	24.0*	54.2*	51.3*	-0.2
CCCCSC(=S)N(C)C1CCS(=O)(=O)C1 (stereo not drawn)	0.6	.	0.3	97.6*	-10.0	2.2
Oc1cc(-c2cccnc2)cc2cccnc12	.	.	.	4.2	.	.
O=C(Nc1ccccc1F)c1ccncc1	4.7	14.5	2.7	16.9	.	.
O=C1C(Cl)=C(N2CCC(C(=O)O)CC2)C(=O)c2ccccc21	-0.5	.	7.0	26.5	.	.
O=C(Nc1ccc2c(c1)OCO2)N1CCC(CO)(CC2CCCCO2)CC1 (stereo not drawn)	-17.0	-1.7	6.4	-3.7	.	.
c1ccc(Nc2ccccn2)cc1	0.1	-7.8	2.9	-0.8	.	.
CN(C)C(=O)NC1C=CS(=O)(=O)C1 (stereo not drawn)	-7.6	1.4	4.4	34.6	.	.
CCn1c(C)nc2cc(C(=O)NNC(=O)Nc3ccc(Cl)cc3)ccc21	4.1	5.8	-0.2	57.4*	-12.6	0.4
